Usually IC90 stands for the concentration at which the effect reaches the 90% level. A lower IC90 goes with an effect from little substance. One may read the logP as the decadic logarithm of the partition coefficient of the neutral form, usually between octanol and water. Read a high logP as higher lipophilicity. A word on the logD: it is lipophilicity at a set pH, counting ionised and neutral species.

Molecules are shown by their SMILES. The source made the active and inactive calls. No cut-off for these calls is given here.

A short description of data set [1]: Toxicity in human RBC assessed as hemolysis pretreated at 50 uM for 30 mins followed by washing and incubated with 40 uM ferriprotoporphyrin 9 for 2hrs. It is filed as cell-based. The settings on record: erythrocyte. The method, boiled down: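 RBC exposed 30 min to 50 μM compound, washed, then held 2 h with 40 μM FP; hemolysis read from supernatant Hb at A412.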

Data set [2] is filed under the species Homo sapiens. The data set is described as follows: Binding affinity to normal human RBC membrane in presence of 15% hematocrit by fluorimetric method. A digest of the protocol: (§1)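 Human A+ RBC (citrate-phosphate-dextrose, ≤10 days), washed in cold PBS, held at 15% Htc in PBS-5 mM glucose. Incubation with compound (10 to 50 μM, 50 μM for parasitized comparisons) 30 min at 37°C. Normal RBC or D10/W2-parasitized RBC at 4,0% parasitemia. Cells pelleted, washed free of unbound drug, extracted into CHCl3-1 N HCl, quinoline read by fluorescence.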

The test system of data set [3] is Plasmodium falciparum. The data set is described as follows: Antiplasmodial activity against chloroquine-susceptible Plasmodium falciparum D10. It is filed as functional, organism-based.
Another data set has as its system Erythrocyte. Briefly: Induction of denaturation of hemoglobin in human RBC in acidic condition assessed as denatured hemoglobin level per millimitre of packed RBC. It is filed as functional. A digest of the protocol: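 Fitch-Russell method: intact RBC from 50 μl packed cells brought to 10 ml in 150 mM sodium acetate pH 5.0, held 90 min at 39°C with or without compound at 100 μM. Pellets spun at 3,500 × g, washed thrice in acetate, dissolved in 10 mM Tris-HCl, 2.5% SDS, 0.2 N NaOH; denatured Hb taken as FP from A412 minus A700.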

The test system of data set [4] is Plasmodium falciparum. The data set is described as follows: Antiplasmodial activity against chloroquine-resistant Plasmodium falciparum W2. The data set is classed as functional, organism-based.
Data set [5] is described as follows: Toxicity in human RBC assessed as hemolysis at 50 uM at 40 degC in presence of 10 uM ferriprotoporphyrin 9. The data set is classed as cell-based, Erythrocyte. The settings on record: human red blood cells (RBC), read-out: Activity. The method, boiled down: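 Hemolysis assay as for the 37°C format (5% Htc RBC, PBS-glucose, 2 h, 10 μM FP, supernatant A412 read-out), but run at 40°C.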

A short description of data set [6]: Toxicity in human RBC assessed as hemolysis at 50 uM. It is filed as cell-based. The settings on record: erythrocyte. A digest of the protocol:
(§2)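 Human RBC at 5% Htc in PBS-glucose held 2 h at 37°C with a range of compound concentrations, alone or with 10 μM FP. Cells spun down; hemolysis read as A412 of released Hb in supernatant. Five experiments in triplicate.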

Data set [7] in a line: Drug uptake in human RBC at 50 uM in absence of 10 um ferriprotoporphyrin 9. It is filed as ADME, cell-based. The settings on record: erythrocyte. The method, boiled down:
(§3)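 Washed human RBC given 50 μM compound for 30 min at 37°C, with or without 10 μM FP. Total uptake and membrane-bound fraction measured fluorimetrically after washing and CHCl3-1 N HCl extraction. One representative experiment in triplicate.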

Data set [8] in a line: Toxicity in human RBC assessed as potentiation of ferriprotoporphyrin 9-induced hemolysis at 50 uM after 2hrs in presence of 10 uM. The data set is classed as cell-based. The settings on record: erythrocyte. A digest of the protocol:
as §2

Data set [9] concerns Plasmodium falciparum. Briefly: Resistance index, ratio of IC50 for chloroquine-resistant Plasmodium falciparum W2 to IC50 for chloroquine-susceptible Plasmodium falciparum D10. It is filed as functional.
A short description of data set [10]: Lipid accumulation ratio of the compound. It is filed as physicochemical. A digest of the protocol: (§4)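 VAR taken as antilog of calculated log D7.4 minus calculated log D5.2. log D from log P and pKa values measured potentiometrically at 25°C in 0.15 M KCl (n-octanol/0.15 M KCl partitioning). LAR calculated by an earlier published procedure.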
Data set [11] in a line: Vacuolar accumulation ratio of the compound at pH 5.2. It is filed as ADME. The method, boiled down: as §4
A short description of data set [12]: Inhibition of beta-hematin formation by BHIA assay. The data set is classed as functional.
Another data set relates to Ferriprotoporphyrin IX. Briefly: Binding affinity to ferriprotoporphyrin 9sassessed as quenching of Soret band in presence of 40% DMSO-10 mM sodium phosphate buffer at pH 6.0. A digest of the protocol:
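Heme (FP, fresh stock in 0.02 N NaOH diluted in PBS) at 15 μM final in 10 mM sodium phosphate pH 6.0 with 40% DMSO, compound added at 1 to 200 μM; absorption spectra read after 2 min, Soret band quenching followed. Job's plot run in parallel (FP plus compound totalling 10 μM, A400 difference vs molar ratio). Three experiments in triplicate.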

The nature of data set [13]: Octanol-water partition coefficient, log P of the compound. It is filed as physicochemical.
Data set [14] can be described thus: Distribution coefficient, log D of the compound at pH 7.4. The data set is classed as physicochemical. The settings on record: octanol/water.
Data set [15] is filed under the species Homo sapiens. The data set is described as follows: Ratio of binding affinity to human RBC membrane parasitized with Plasmodium falciparum D10 to binding affinity to normal human RBC. The method, boiled down:
as §1

A short description of data set [16]: Drug uptake in human RBC at 50 uM in presence of 10 um ferriprotoporphyrin 9. The settings on record: erythrocyte. It is filed as ADME, cell-based. A digest of the protocol:
as §3

The species named for data set [17] is Homo sapiens. The data set is described as follows: Ratio of binding affinity to human RBC membrane parasitized with Plasmodium falciparum W2 to binding affinity to normal human RBC. A digest of the protocol:
as §1

As to `CCN(CC)CCCC(C)Nc1ccnc2cc(Cl)ccc12` (stereo not drawn) [CHLOROQUINE], the Activity entry was “Non-toxic” in data set [1]; “Dose-dependent effect” in the data set listed under Homo sapiens [2]; 40 nmol/h in the data set with Erythrocyte; “Non-toxic” in data set [6]; “Toxic” in data set [8]. In addition, the IC90 worked out at 44.6 nM with Plasmodium falciparum [3] and 441 nM in the data set on Plasmodium falciparum [4]. Also, the hemolysis at 50 µM in data set [5] was 84%. This compound came in with a Drug uptake in [7] of 10%.
With `Clc1ccc2c(NC[C@@H]3CCCN4CCCC[C@H]34)ccnc2c1`, the Activity entry was “Non-toxic” in data set [1], “Dose-dependent effect” in the data set listed under Homo sapiens [2], “Non-toxic” in data set [6] and “Toxic” in data set [8]. The “Ratio IC50” value in the data set on Plasmodium falciparum [9] amounted to 1.59. Also, the Ratio in data set [10] was 182; in [11], 22600; in the data set filed under Homo sapiens [15] it was 1.5; in the data set listed under Homo sapiens [17] it was 2. The figures for the IC50 (with Plasmodium falciparum [3]; in the data set with Plasmodium falciparum [4]; in [12]) were 26.4 nM, 41.8 nM and 1.52 equiv, respectively. Moreover, the IC90 in the data set with Plasmodium falciparum [3] worked out at 34.3 nM; in the data set on Plasmodium falciparum [4] it was 54.9 nM. The outcome in the data set with Erythrocyte and in the data set with Ferriprotoporphyrin IX was Active. Moreover, the hemolysis at 50 µM in data set [5] came out at 28%. In addition, the inhibition entry in [12] is “Dose-dependent effect”. Also, the Drug uptake in [7] was 18%; in data set [16] it was 50%. Besides, in data set [13], the logP was 4.94. In data set [14], this compound registered a logD of 2.26.
With `Clc1ccc2c(N[C@H]3CCCN4CCCC[C@H]34)ccnc2c1`, the Activity entry in data set [1] is “Non-toxic”; in the data set filed under Homo sapiens [2], “Dose-dependent effect”; in data set [6], “Non-toxic”; in data set [8], “Toxic”. Also, the “Ratio IC50” value in the data set on Plasmodium falciparum [9] worked out at 0.88. Further, the Ratio in data set [10] amounted to 490; in data set [11], 14900; in the data set filed under Homo sapiens [15] it was 2; in the data set listed under Homo sapiens [17] it was 1.5. For the same compound, the values for the IC50 (in the data set with Plasmodium falciparum [3]; with Plasmodium falciparum [4]; in [12]) were 24.2 nM, 21.3 nM and 1.12 equiv, respectively. The IC90 was 35.1 nM in the data set on Plasmodium falciparum [3] and 33.1 nM with Plasmodium falciparum [4]. For the same compound, the outcome in the data set with Erythrocyte and in the data set on Ferriprotoporphyrin IX was Active. Besides, in [5], the hemolysis at 50 µM is 50%. In addition, in data set [12], the inhibition entry is “Dose-dependent effect”. In addition, the Drug uptake is 18% in [7] and 50% in data set [16]. This compound also yielded a logP in data set [13] of 4.57. Moreover, the logD in data set [14] stood at 2.69.

(Values after ChEMBL document CHEMBL1671669, “Novel antimalarial aminoquinolines: heme binding and effects on normal or Plasmodium falciparum-parasitized human erythrocytes” (Antimicrob Agents Chemother, 2009).)
